Assay results collected from several papers.
Lines come from different studies, so protocols differ.
Cell line: HeLa
Read-out: cell growth or viability

SMILES | assay | conditions | IC50 [µM]
C=C[C@]1(C)C=C2CC[C@H]3C(C)(C)CCC[C@]3(C)[C@H]2CC1 | MTT | 75 h | 130
CN(C)C1CCc2[nH]c3c(C(N)=O)ccc(-c4ccccc4Cl)c3c2C1 (stereo not shown) | – | – | 0.19
[Cl-].[Li+] | MTT | – | > 10000
CCC(=CCc1c(O)cc2c(c1O)C(=O)CC(c1ccc(O)cc1)O2)CC (stereo in doubt) | MTT | – | 19.1
CC(C)CCOc1cc(C(=O)C[n+]2cn(C)c3ccccc32)c(OCCC(C)C)c2ccccc12 | MTT | 24 h | 13.9
CSc1ccccc1-c1ccc(C(N)=O)c2[nH]c3c(c12)CC(N)CC3 (stereo not shown) | – | – | 0.21
COc1ccc(NC(=S)N/N=C/c2cccc3cc4ccccc4nc23)cc1 | MTT | 48 h | 14.8
CCC(=CCc1c(O)cc2c(c1O)C(=O)C[C@@H](c1ccccc1O)O2)CC | MTT | 48 h | 51.3
COC(C)c1n(CCC(C)C)c2ccccc2[n+]1Cc1cc(OCCC(C)C)c2ccccc2c1OCCC(C)C (stereo not shown) | MTT | 24 h | 5.7
COc1cccc(Nc2nc(-c3ccncc3)nc3c2CNCC3)c1 | MTT | – | 23.2
Cc1cc2c(cc1C)[n+](Cc1cc(OCCC(C)C)c3ccccc3c1OCCC(C)C)cn2CCC(C)C | MTT | 24 h | 8.9
O=C(Cn1cc(COc2ncnc3[nH]cnc23)nn1)Nc1ccc([N+](=O)[O-])cc1 | MTT | – | 10.4
COc1cc([C@@H]2c3cc4c(cc3[C@@H](O[C@@H]3O[C@@H]5CO[C@@H](C)O[C@H]5[C@H](O)[C@H]3O)[C@H]3COC(=O)[C@H]23)OCO4)cc(OC)c1O | MTT | 48 h | 3.9
CC(C)CCOc1cc(C[n+]2c(C(C)C)n(CCC(C)C)c3ccccc32)c(OCCC(C)C)c2ccccc12 | MTT | 24 h | 6.8
CNc1cccc(Nc2nc(-c3ccncc3)nc3c2CNCC3)c1 | MTT | – | > 100
O=Cc1cccc(NC(=O)Cn2cc(COc3ncnc4[nH]cnc34)nn2)c1 | MTT | – | 22.1
CNC(=S)N/N=C/c1cccc2cc3ccccc3nc12 | MTT | 48 h | 21.8
CN(C)c1ccc(Nc2nc(-c3ccncc3)nc3c2CC(N)CC3)cc1 (stereo not shown) | MTT | – | 38.2
CC(C)CCOc1cc(C[n+]2cn(CCC(C)C)c3cc(-c4ccccc4)c(-c4ccccc4)cc32)c(OCCC(C)C)c2ccccc12 | MTT | 24 h | 11.2
CN(C)C(=S)[N-]N=C(c1ccccn1)c1ccccn1.[O]=[V+]=[O] | MTT | 48 h | 42.9
S=C(N/N=C/c1cccc2cc3ccccc3nc12)Nc1ccccc1 | MTT | 48 h | 28.3
CC(C)CCOc1cc(C(=O)C[n+]2cn(Cc3ccccc3)c3ccccc32)c(OCCC(C)C)c2ccccc12 | MTT | 24 h | 14.8
CN1CCc2c(c3ccccc3n2Cc2ccc(C(=O)NO)cc2)C1 | CCK-8 | 48 h | 17.6
COc1cccc2c1C(=O)c1c(O)c3c(c(O)c1C2=O)C[C@@](O)(C(=O)CO)C[C@@H]3O[C@H]1C[C@H](N)[C@H](O)[C@H](C)O1 | MTT | 75 h | 0.27
CCCCCCCCOc1cc(C(=O)C[n+]2cn(CCC(C)C)c3ccccc32)c(OCCCCCCCC)c2ccccc12 | MTT | 24 h | 14.3
O=C(Cn1cc(COc2ncnc3[nH]cnc23)nn1)Nc1ccc(O)cc1 | MTT | – | 17.6
CC(C)CCOc1cc(C[n+]2cn(CCC(C)C)c3cc(Br)c(Br)cc32)c(OCCC(C)C)c2ccccc12 | MTT | 24 h | 7.2
COc1cccc2c1C(=O)c1c(O)c3c(c(O)c1C2=O)C[C@@](O)(C(=O)CO)C[C@@H]3O[C@H]1C[C@H](N)[C@H](O)[C@H](C)O1 | MTT | 48 h | 0.2
